Compounds with a hit are over-represented: about 3.1% of the library has one in this group of screens.
KCNK9 block – blocks the human KCNK9 two-pore domain potassium channel; 310,000 compounds, 1.2% hits; B-score at 10 µM; HEK293 KCNK9, FluxOR thallium flux fluorescence; hits give low values;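 active = ratio B-score over 3 SD below the library mean, with starting fluorescence within 5 SD of its mean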;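 also: negative B-score means less thallium flux so channel inhibition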
Target sequence (Q9NPC2 whole entry, looked up, the tested form may be a part): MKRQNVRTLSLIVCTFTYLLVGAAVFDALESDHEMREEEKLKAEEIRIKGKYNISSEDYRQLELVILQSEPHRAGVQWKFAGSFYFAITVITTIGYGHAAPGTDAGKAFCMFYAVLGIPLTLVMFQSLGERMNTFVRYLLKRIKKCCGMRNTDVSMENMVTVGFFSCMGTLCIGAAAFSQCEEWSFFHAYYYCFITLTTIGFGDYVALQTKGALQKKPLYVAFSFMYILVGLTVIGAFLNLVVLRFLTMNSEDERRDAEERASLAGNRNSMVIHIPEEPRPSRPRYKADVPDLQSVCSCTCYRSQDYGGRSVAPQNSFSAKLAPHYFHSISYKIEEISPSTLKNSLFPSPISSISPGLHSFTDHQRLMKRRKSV
hERG rescue – compounds protecting human hERG from proarrhythmic drug block; activation (rescue from dofetilide block), less the hit threshold, % at 10 µM; CHO-hERG, FluxOR thallium flux, dofetilide IC70 present; 310,000 compounds, 0.51% hits;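 active = activation above the mean of controls blocked by dofetilide plus 5 SD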;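 also: thallium influx through hERG after potassium depolarization seen as dye fluorescence rise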
KCNK3 block – human KCNK3 channel inhibition, primary screen; O14649; CHO-KCNK3 thallium flux, FluxOR fluorescence; hits give low values; B-score at 10 µM; 340,000 compounds, 0.84% hits;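 active = B-score under library mean minus 4 SD, starting fluorescence ratio at most library mean plus 5 SD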;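 also: more negative B-score means stronger inhibition of thallium flux through KCNK3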
KCNQ1 inh – blocks the human KCNQ1 potassium channel. P51787. CHO-K1 KCNQ1, FluxOR thallium flux fluorescence; hits give high values. B-score at 10 µM. 310,000 compounds, 1.3% hits;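 active = compounds whose thallium flux B-score, printed positive for inhibition, exceeds three library SD while starting fluorescence stays within three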;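 also: channel opened by potassium depolarization with thallium stimulus after 20 min compound exposure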
KCNQ1 pot – potentiators or activators of human KCNQ1 potassium channel; 310,000 compounds, 0.35% hits; CHO-K1 KCNQ1, thallium flux FluxOR fluorescence; hits give high values; B-score at 10 µM;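 active = fluorescence ratio B-score, a plate-corrected score, at least three library SD, with initial intensity B-score within 5 SD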
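Assay system: CHO-K1 cells stably expressing KCNQ1; Medium: assay buffer with matched DMSO; Also added: K+/Tl+ depolarizing stimulus; Dosing: single dose; Timing: dye 90 min, compound 20 min, room temperature; Measured by: kinetic FluxOR thallium fluorescence, 10-s 1-Hz baseline, 110-s post-stimulus read; Read-out: peak-minus-minimum fluorescence over initial fluorescence, negative-control normalized, B-scored.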
Starred values were filed as active, the others as inactive; i = inactive; · = not tested or not shown.

SMILES	KCNK9 block	hERG rescue	KCNK3 block	KCNQ1 inh	KCNQ1 pot
COc1ccc(NC(=O)CSc2nnc(-c3cc(C)[nH]n3)n2N)cc1	i	1	i	i	i
Nc1cc(C(Cl)=C(Cl)Cl)c(S(N)(=O)=O)cc1S(N)(=O)=O	·	·	i	·	·
Cc1ccc(C(=O)CC(=O)c2ccc(C)cc2O)cc1	i	11*	i	i	i
CC(C)Oc1cccc(C(=O)N2CCCC2)c1	i	19*	i	i	i
CCOCCCNC(=O)C(NC(=O)Cc1cccs1)c1ccc(C)cc1 (stereo unspecified)	i	12*	i	i	i
COc1ccc2nc(C)cc(N/N=C/c3ccccc3)c2c1	·	·	-9.4*	·	·
CC1Cc2ccccc2N1C(=S)NC(=O)c1cccc(Br)c1 (stereo unspecified)	i	80*	i	i	92*
CCc1nnc(NC(=O)CSCc2cc(=O)n3ccsc3n2)s1	i	-5	i	i	i
O=C1/C(=C/c2ccco2)Oc2c1ccc(O)c2CN1CCCCC1	i	-37	i	i	i
CN(C)CCNC(=O)C1CCN(S(=O)(=O)c2ccc3ccccc3c2)CC1	i	-11	i	i	i
O=C(CSc1nc(-c2ccc(Cl)cc2)cs1)Nc1cccc([N+](=O)[O-])c1	i	-17	i	6*	i
CCOC(=O)C(Cc1ccccc1)NC(=O)CCCC(=O)c1ccccc1 (stereo unspecified)	i	-16	i	8*	i
O=[N+]([O-])c1cc(S(=O)(=O)Nc2ccccc2)ccc1N1CCN(c2ccccc2)CC1	i	-5	i	i	i
Cc1ccccc1NC(=S)NNC(=O)c1csc2c1CCC(C)C2 (stereo unspecified)	i	-8	i	i	10*
S=c1nc(C2CCCCC2)n(-c2ccccc2)[nH]1	i	11*	i	i	40*
Cc1ccc(C)n1-c1sc2c(c1C#N)CCC(C)C2 (stereo unspecified)	-7.4*	-5	i	i	i
O=C(N/N=C\c1cn(-c2ccccc2)nc1-c1ccccc1)c1ccc2c(c1)OCO2	-6.8*	-36	i	i	i
CC(=O)N1N=C(c2ccccc2)OC1(C)CC(=O)Nc1ccccc1 (stereo unspecified)	i	-9	i	i	i
CCCCN1C(=O)C(=O)c2cc(Cl)ccc21	·	·	i	·	·
CSc1ccc(C(=O)N2CCc3ccc(NC(=O)c4ccccn4)cc3C2)cc1	i	-11	i	i	i
COc1ccc(/C=C/c2cc(O)cc(OC3OC(CO)C(O)C(O)C3O)c2)cc1 (stereo unspecified)	·	·	i	·	·
Cc1cccc(OCc2n[nH]c(=S)n2C2CCCCC2)c1	i	-2	i	i	8*
COCC1CCCCN1C(=O)c1cccc(OC2CCN(C(=O)C3CC3)CC2)c1 (stereo unspecified)	i	-9	i	i	i
O=C(Nc1cccnc1)Nc1cc(Cl)cc(Cl)c1	i	-18	i	i	i
O=C1CN(C(=O)NCC(=O)N[C@@H](C(=O)O)c2ccccc2)c2ccccc2N1	i	-1	i	i	i
SMILES	KCNK9 block	hERG rescue	KCNK3 block	KCNQ1 inh	KCNQ1 pot
Cc1ccc(CNC(=O)c2cn(C3CCCC3)c(=O)c3c2c2ccccc2n3C)o1	-6.7*	-4	·	i	i
CC(=O)CSc1ncnc2sc3c(c12)CCC(C)C3 (stereo unspecified)	i	50*	i	i	33*
N=c1ncn(Cc2ccccc2)c2nc(SCCOc3ccccc3)[nH]c12	i	-5	i	i	9*
O=C1CC(N(CCc2ccccc2)C(=S)Nc2ccccc2)C(=O)N1c1ccc(Br)cc1 (stereo unspecified)	i	-4	i	6*	i
COc1ccccc1C(=O)Nc1ccc2[nH]ncc2c1	i	0	i	i	9*
COc1ccc(N2C(=O)/C(=C\c3ccco3)N=C2SCC(=O)N(C(C)C)C(C)C)cc1Cl	i	-6	i	i	i

Screening results deposited in PubChem by Johns Hopkins Ion Channel Center.
